The source of these data is ChEMBL document CHEMBL2176886, “Anti-AIDS agents 90. novel C-28 modified bevirimat analogues as potent HIV maturation inhibitors” (J Med Chem, 2012).

Structures are written as SMILES. The source made the active and inactive calls. No cut-off for these calls is given here.

Series [1] deals with Human immunodeficiency virus 1. In words: Antiviral activity against HIV1 infected in human TZM-bl cells assessed as reduction of viral entry after 48 hrs by luciferase reporter gene assay. It counts as functional, organism-based. The method in brief:
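Single-round infection of TZM-bl cells (HeLa clone expressing CD4/CCR5 with HIV-1 LTR-driven firefly luciferase) with HIV-1 at 200 TCID50 mixed with test samples. After 48 h, medium was replaced with Bright-Glo reagent and luminescence read. IC50 is the concentration giving 50% RLU reduction versus virus-control wells after background subtraction.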
(Reporter assays use an easily measured gene product as a stand-in for the process of interest.)

In series [2] the test system is Human immunodeficiency virus 1. In words: Antiviral activity against HIV1 NL4-3 infected in human MT4 cells assessed as p24 antigen level after 4 days by ELISA. It counts as functional, organism-based. To be noted: Human immunodeficiency virus 1, NL4-3, MT4, 96 h. In a few lines: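 MT-4 cells infected with HIV-1 NL4-3 variants at MOI 0.01; supernatants harvested day 4 post-infection for p24 antigen capture ELISA. IC50 is the concentration inhibiting replication by 50%; values are averages of at least three separate experiments.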
On the technique in general: An ELISA detects its analyte on a solid surface through an enzyme-linked reagent.

Series [3] concerns MT4. In words: Cytotoxicity against human MT4 cells after 2 days. It counts as cell-based. To be noted: mt4, 48 h.
Series [4] is described as follows: Therapeutic index, ratio of CC50 for human MT4 cells to IC50 for HIV-1 NL4-3. It counts as cell-based. Particulars: read-out: Ratio CC50/IC50. The method in brief: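 TI calculated as CC50 (mock-infected MT-4 growth, 2 days) divided by IC50 (HIV-1 NL4-3 replication in MT-4 cells, p24 ELISA at day 4).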
The subject of series [5] is Human immunodeficiency virus 1. In words: Ratio of bevirimat IC50 to compound IC50 for HIV1 NL4-3 infected in human MT4 cells. It counts as functional. The method in brief: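 MT-4 cells were infected with HIV-1 NL4-3 at MOI 0.01. Day-4 supernatant p24 was measured by ELISA. IC50 is the concentration giving 50% inhibition of replication, from averages of at least three separate experiments. The ratio divides the bevirimat IC50 by the compound IC50, both from this assay.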

Series [6] is filed under the species Homo sapiens. In words: Elimination half life in human. It counts as ADME, organism-based. To be noted: in vivo.
Series [7] concerns Human immunodeficiency virus 1. In words: Antiviral activity against HIV1 infected in human TZM-bl cells assessed as reduction of viral […] after 48 hrs by luciferase reporter gene assay. It counts as functional, organism-based. In a few lines:
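Single-round infection of TZM-bl cells (HeLa clone expressing CD4 and CCR5, HIV-1 LTR-driven firefly luciferase) with HIV-1 at 200 TCID50 mixed with samples. Luminescence read after 48 h. IC50 is the concentration giving 50% lower RLU than virus control wells, after subtracting background RLU.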

Series [8] is described as follows: Metabolic stability in human liver microsomes assessed as compound remaining at 1 uM after 60 mins by HPLC-MS analysis. It counts as ADME, Microsome. Particulars: read-out: Stability. In a few lines: (§1)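 Pooled human liver microsomes at 0.1 mg/mL in 0.1 M potassium phosphate pH 7.4 with 5 mM MgCl2. Compound at 1 μM final; reaction started with 1.0 mM NADPH (final) at 37 °C, duplicate incubations. Quenched with ice-cold acetonitrile at 0, 5, 15, 30, 60 min. Parent measured by LC-ESI-MS (SIM), remaining percentage relative to 0 min. t1/2 = 0.693/k from log-linear slope.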
For orientation: Microsomes from liver hold many membrane-bound enzymes, among them those of drug oxidation.

Series [9] has as its system Liver microsomes. In words: Half life in human liver microsomes at 1 uM. It counts as ADME, Microsome. The method in brief:
as §1

Take `C=C(C)[C@@H]1CC[C@]2(C(=O)N3CCN(CCCC(=O)O)CC3)CC[C@]3(C)[C@H](CC[C@@H]4[C@@]5(C)CC[C@H](OC(=O)CC(C)(C)C(=O)O)C(C)(C)[C@@H]5CC[C@]43C)[C@@H]12`: in series [1], the result was inactive. The 50% inhibitory concentration (IC50) in series [2] amounted to 0.011 µM. Besides, the midpoint of cytotoxicity in series [3], the CC50, lay at 13 µM. Moreover, the selectivity ratio in [4] was found to be 1180. In addition, in series [5], the Ratio IC50 was 7.9.
Take `C=C(C)[C@@H]1CC[C@]2(C(=O)O)CC[C@]3(C)[C@H](CC[C@@H]4[C@@]5(C)CC[C@H](OC(=O)CC(C)(C)C(=O)O)C(C)(C)[C@@H]5CC[C@]43C)[C@@H]12` [BEVIRIMAT]: the result in series [1] was inactive. The IC50 in series [2] stood at 0.087 µM. The “beta t1/2” value in [6] amounted to 56.3 h. Besides, the CC50 in [3] worked out at 14.2 µM. Besides, the selectivity ratio in [4] was determined as 171.
Consider `C=C(C)[C@@H]1CC[C@]2(C(=O)OCCCCCC(=O)OCC)CC[C@]3(C)[C@H](CC[C@@H]4[C@@]5(C)CC[C@H](OC(=O)CC(C)(C)C(=O)O)C(C)(C)[C@@H]5CC[C@]43C)[C@@H]12`, for which the outcome in [1] was inactive. Also, in series [2], the IC50 is 0.056 µM. Further, the midpoint of cytotoxicity in [3], the CC50, lay at 8.6 µM. Also, the selectivity ratio in series [4] worked out at 154. The outcome in series [7] was Active.
Consider `C=C(C)[C@@H]1CC[C@]2(C(=O)OCOCCOC)CC[C@]3(C)[C@H](CC[C@@H]4[C@@]5(C)CC[C@H](OC(=O)CC(C)(C)C(=O)O)C(C)(C)[C@@H]5CC[C@]43C)[C@@H]12`, for which the result in [1] was inactive. Further, the IC50 in series [2] is 0.046 µM. Besides, in series [3], the CC50 was determined as 12.1 µM. In series [4], the selectivity ratio is 261. Also, the “Ratio IC50” value in [5] came out at 2. In addition, the result in series [7] was Active.
`C=C(C)[C@@H]1CC[C@]2(C(=O)N3CCC(CCCC(=O)NCCCN4CCOCC4)CC3)CC[C@]3(C)[C@H](CC[C@@H]4[C@@]5(C)CC[C@H](OC(=O)CC(C)(C)C(=O)O)C(C)(C)[C@@H]5CC[C@]43C)[C@@H]12`: the outcome in series [1] was inactive. The IC50 in series [2] was 0.031 µM. For the same molecule, the CC50 in series [3] came out at 10 µM. In series [4], the selectivity ratio stood at 321. Moreover, the “Ratio IC50” value in series [5] turned out to be 3.
The corresponding values for `C=C(C)[C@@H]1CC[C@]2(C(=O)N3CCC(CCCC(=O)NCCN4CCOCC4)CC3)CC[C@]3(C)[C@H](CC[C@@H]4[C@@]5(C)CC[C@H](OC(=O)CC(C)(C)C(=O)O)C(C)(C)[C@@H]5CC[C@]43C)[C@@H]12` are “inactive”, 0.035 µM, 10 µM, 286 and 3.
`C=C(C)[C@@H]1CC[C@]2(C(=O)N3CCN(CCCCC(=O)O)CC3)CC[C@]3(C)[C@H](CC[C@@H]4[C@@]5(C)CC[C@H](OC(=O)CC(C)(C)C(=O)O)C(C)(C)[C@@H]5CC[C@]43C)[C@@H]12`: in [1], the outcome was inactive. In series [2], the IC50 was 0.0059 µM. In addition, the CC50 in [3] came out at 13.2 µM. Besides, in series [8], the remaining at 1 h, 1 µM came to 86.2%. Moreover, the selectivity ratio in series [4] amounted to 2240. Further, the t1/2 in series [9] stood at 5.45 h. Besides, in series [5], the “Ratio IC50” value stood at 15. The result in series [7] was Active.
Consider `C=C(C)[C@@H]1CC[C@]2(C(=O)OCCC)CC[C@]3(C)[C@H](CC[C@@H]4[C@@]5(C)CC[C@H](OC(=O)CC(C)(C)C(=O)O)C(C)(C)[C@@H]5CC[C@]43C)[C@@H]12`, for which the outcome in series [1] was inactive. In series [2], the IC50 came to 0.088 µM. In [3], the CC50 was 10.4 µM. Further, in series [4], the selectivity ratio turned out to be 118. The outcome in [7] was Active.
The corresponding values for `C=C(C)[C@@H]1CC[C@]2(C(=O)OCCCCCC)CC[C@]3(C)[C@H](CC[C@@H]4[C@@]5(C)CC[C@H](OC(=O)CC(C)(C)C(=O)O)C(C)(C)[C@@H]5CC[C@]43C)[C@@H]12` are “inactive”, 1.8 µM, 14.8 µM, 8.3 and “Active”.

A word on the IC50: it is the point on the concentration scale where inhibition reaches its midpoint. What is called CC50 is the concentration at which the toxic effect on the cells reaches its halfway point. Low values mean greater toxicity to the cells, high ones lower toxicity to the cells.
